We go through 2 compounds from ChEMBL document CHEMBL5634098, “Hydrophobicity modulation via the substituents at positions 2 and 4 of 1,3,5-triazine to enhance therapeutic ability against Alzheimer's disease for potent serotonin 5-HT6R agents” (Eur J Med Chem, 2023).

The Ki is the dissociation constant of the complex between target and ligand, obtained from inhibition or displacement. As a reminder, the solubility is the dissolved amount per volume that the medium holds. Read a high solubility as a readily soluble substance.

Structures are written as SMILES. “And” between values parts separate entries of the source, which are not always exact repeats. Equal entries are not always repeated.

The target in series [1] is T1, 5-hydroxytryptamine receptor 1A (Homo sapiens, UniProt P08908).
T1 sequence (P08908 whole entry): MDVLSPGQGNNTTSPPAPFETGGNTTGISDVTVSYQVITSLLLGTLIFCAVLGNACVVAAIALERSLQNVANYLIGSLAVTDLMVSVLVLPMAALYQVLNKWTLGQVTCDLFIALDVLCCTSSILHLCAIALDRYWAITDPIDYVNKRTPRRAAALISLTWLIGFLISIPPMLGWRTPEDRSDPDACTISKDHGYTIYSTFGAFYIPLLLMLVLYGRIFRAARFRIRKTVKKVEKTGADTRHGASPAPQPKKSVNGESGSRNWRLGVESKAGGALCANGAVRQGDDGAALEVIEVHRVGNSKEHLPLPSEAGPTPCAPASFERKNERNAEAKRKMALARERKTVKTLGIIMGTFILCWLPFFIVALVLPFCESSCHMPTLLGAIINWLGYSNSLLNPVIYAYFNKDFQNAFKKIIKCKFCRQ
Description: Displacement of [3H]-8-OH-DPAT from human 5-HT1A receptor expressed in HEK293 cell membranes assessed as inhibition constant incubated for 1 hr by Microbeta plate reader based analysis. Further details: species or system Membrane. In general terms: Displacement assays read how much labelled ligand stays bound in the presence of the test substance.

The target in series [2] is 5-hydroxytryptamine receptor 2A (Homo sapiens, UniProt P28223). Description: Displacement of [3H]-ketanserin from human 5-HT2A receptor expressed in HEK293 cell membranes assessed as inhibition constant incubated for 1 hr by Microbeta plate reader based analysis. Further details: species or system Membrane.
Series [3] deals with 5-hydroxytryptamine receptor 7 (Homo sapiens, UniProt P34969). Description: Displacement of [3H]-5-CT from human 5-HT7 receptor expressed in HEK293 cell membranes assessed as inhibition constant incubated for 1 hr by Microbeta plate reader based analysis. Further details: species or system Membrane.
The next series concerns the target D(2) dopamine receptor (Homo sapiens, UniProt P14416). Put plainly: Displacement of [3H]-raclopride from human D2 receptor expressed in HEK293 cell membranes assessed as inhibition constant incubated for 1 hr by Microbeta plate reader based analysis. More on the design: species or system Membrane.
Series [4] is described as follows: Aqueous solubility of compound at 10 mg boiled for 5 mins and incubated overnight by UV spectroscopy. The settings on record: aqueous medium. Format: physicochemical.
Series [5] in a line: Drug metabolism in rat liver microsomes assessed as decomposition mediated (R/S)-4-(1-(2,5-dichlorophenoxy)propyl)-6-(4-methylpiperazin-1-yl)-N-phenyl-1,3,5-triazin-2-amine metabolite formation by measuring retention time measured after 120 mins by LC-MS analysis. It is filed as ADME, Microsome. The settings on record: 2 h. In short, it runs like this: (§1)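 Phase I: compounds incubated with rat liver microsomes for 120 min at 37 °C; metabolites identified by LC/MS mass spectra against control sample.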

Series [6] can be described thus: Drug metabolism in rat liver microsomes assessed as decomposition mediated (R/S)-4-((2-aminoethyl)(hydroxy)amino)-6-(1-(2,5-dichlorophenoxy)propyl)-N-phenyl-1,3,5-triazin-2-amine metabolite formation by measuring retention time measured after 120 mins by LC-MS analysis. Format: ADME, Microsome. The settings on record: 2 h. In short, it runs like this: as §1
A short description of series [7]: Permeability of compound at 200 uM incubated for 5 hrs by PAMPA assay. The settings on record: read-out: permeability. It is filed as ADME. On the technique in general: PAMPA measures passive passage across an artificial lipid membrane.
In a further series the test system is HepG2. Description: Cytotoxicity against human HepG2 cells assessed as reduction in cell viability at 100 uM incubated for 72 hrs by MTS assay. Format: toxicity, cell-based. The settings on record: hepg2, 72 h. In short, it runs like this: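 HepG2 hepatoma cells exposed 72 h to compounds at 1, 10, 50 and 100 μM; doxorubicin 1 μM as positive control, 1% DMSO in growth medium as negative control. Viability read by MTS assay, absorbance 490 nm.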
On the technique in general: Formazan colour is commonly taken as a measure of viable cells.

A short description of series [8]: Effect on Wistar rat memory assessed as total exploratory time in T2 session at 0.1 mg/kg, ip measured after 60 mins by novel object recognition test (reference value: 31.86 +/- 2.15 sec). The settings on record: in vivo, 1 h. Format: toxicity, organism-based. In short, it runs like this:
(§2)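 Rats given compound i.p. (2 mL/kg; vehicle 1% Tween 80) 60 min before T1 familiarization phase, without MK-801; doses 0.1–3 mg/kg. T2 recognition session 3 min; discrimination index (EB − EA)/(EA + EB) and total exploration time of both objects recorded; n = 6–8; mean ± SEM, one-way ANOVA/Bonferroni.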

Series [9] can be described thus: Effect on Wistar rat memory assessed as total exploratory time in T2 session at 0.3 mg/kg, ip measured after 60 mins by novel object recognition test (reference value: 31.86 +/- 2.15 sec). It is filed as toxicity, organism-based. The settings on record: in vivo, 1 h. In short, it runs like this: as §2
A short description of series [10]: Effect on Wistar rat memory assessed as total exploratory time in T2 session at 1 mg/kg, ip measured after 60 mins by novel object recognition test (reference value: 31.86 +/- 2.15 sec). It is filed as toxicity, organism-based. The settings on record: in vivo, 1 h. In short, it runs like this: as §2
Series [11] can be described thus: Effect on Wistar rat memory assessed as total exploratory time in T2 session at 3 mg/kg, ip measured after 60 mins by novel object recognition test (reference value: 31.86 +/- 2.15 sec). Format: toxicity, organism-based. The settings on record: in vivo, 1 h. In short, it runs like this:
as §2

Series [12] concerns Rattus norvegicus. Put plainly: Reversal of MK-801 induced memory impairment in Wistar rat assessed as total exploratory time at 0.1 mg/kg, ip pretreated for 30 mins followed by MK-801 administration and measured after 30 mins by novel object recognition test (reference value: 39.29 +/- 3.44 sec). Format: functional. The settings on record: time 60 min, 1 h.
The test system of series [13] is Rattus norvegicus. Description: Reversal of MK-801 induced memory impairment in Wistar rat assessed as total exploratory time at 0.3 mg/kg, ip pretreated for 30 mins followed by MK-801 administration and measured after 30 mins by novel object recognition test (reference value: 39.29 +/- 3.44 sec). It is filed as functional. The settings on record: time 60 min, 1 h.

Series [14] concerns Rattus norvegicus. Description: Reversal of MK-801 induced memory impairment in Wistar rat assessed as total exploratory time at 1 mg/kg, ip pretreated for 30 mins followed by MK-801 administration and measured after 30 mins by novel object recognition test (reference value: 39.29 +/- 3.44 sec). It is filed as functional. The settings on record: time 60 min.
In series [15] the test system is Rattus norvegicus. Put plainly: Reversal of MK-801 induced memory impairment in Wistar rat assessed as total exploratory time at 3 mg/kg, ip pretreated for 30 mins followed by MK-801 administration and measured after 30 mins by novel object recognition test (reference value: 39.29 +/- 3.44 sec). Format: functional. The settings on record: time 60 min, 1 h.
Series [16] can be described thus: Metabolic stability at phase II in rat liver microsomes assessed as compound remaining at 50 uM preincubated for 5 mins followed by UDPGA and NADPH addition and measured after 1 hr by LC-MS analysis. It is filed as ADME, Microsome. The settings on record: time 65 min, read-out: Stability.

Sequence of D(2) dopamine receptor (P14416 whole entry): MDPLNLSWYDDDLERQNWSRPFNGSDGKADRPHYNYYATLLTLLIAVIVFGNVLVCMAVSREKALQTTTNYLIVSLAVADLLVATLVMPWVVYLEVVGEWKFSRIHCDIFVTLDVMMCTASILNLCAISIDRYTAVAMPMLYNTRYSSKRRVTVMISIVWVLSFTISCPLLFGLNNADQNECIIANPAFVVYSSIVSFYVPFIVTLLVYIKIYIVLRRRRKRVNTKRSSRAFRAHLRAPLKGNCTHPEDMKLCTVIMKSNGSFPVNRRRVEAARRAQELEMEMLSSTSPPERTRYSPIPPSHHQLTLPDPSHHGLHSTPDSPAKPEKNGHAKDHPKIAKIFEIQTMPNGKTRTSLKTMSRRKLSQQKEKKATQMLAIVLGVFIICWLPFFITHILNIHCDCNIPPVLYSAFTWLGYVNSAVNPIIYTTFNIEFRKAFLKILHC
Sequence of 5-hydroxytryptamine receptor 7 (P34969 whole entry): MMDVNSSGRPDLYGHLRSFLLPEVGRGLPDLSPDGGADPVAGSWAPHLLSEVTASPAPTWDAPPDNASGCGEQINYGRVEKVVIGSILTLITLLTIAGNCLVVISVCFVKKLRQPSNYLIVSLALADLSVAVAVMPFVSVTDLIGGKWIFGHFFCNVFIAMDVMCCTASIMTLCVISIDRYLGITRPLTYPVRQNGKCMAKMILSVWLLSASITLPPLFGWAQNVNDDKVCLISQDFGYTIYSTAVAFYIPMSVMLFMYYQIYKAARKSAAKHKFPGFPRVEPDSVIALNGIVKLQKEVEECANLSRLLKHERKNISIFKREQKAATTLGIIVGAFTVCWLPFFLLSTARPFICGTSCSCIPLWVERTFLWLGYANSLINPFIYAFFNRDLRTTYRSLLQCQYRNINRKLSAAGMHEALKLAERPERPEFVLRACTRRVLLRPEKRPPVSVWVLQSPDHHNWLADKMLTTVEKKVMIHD
Sequence of 5-hydroxytryptamine receptor 2A (P28223 whole entry): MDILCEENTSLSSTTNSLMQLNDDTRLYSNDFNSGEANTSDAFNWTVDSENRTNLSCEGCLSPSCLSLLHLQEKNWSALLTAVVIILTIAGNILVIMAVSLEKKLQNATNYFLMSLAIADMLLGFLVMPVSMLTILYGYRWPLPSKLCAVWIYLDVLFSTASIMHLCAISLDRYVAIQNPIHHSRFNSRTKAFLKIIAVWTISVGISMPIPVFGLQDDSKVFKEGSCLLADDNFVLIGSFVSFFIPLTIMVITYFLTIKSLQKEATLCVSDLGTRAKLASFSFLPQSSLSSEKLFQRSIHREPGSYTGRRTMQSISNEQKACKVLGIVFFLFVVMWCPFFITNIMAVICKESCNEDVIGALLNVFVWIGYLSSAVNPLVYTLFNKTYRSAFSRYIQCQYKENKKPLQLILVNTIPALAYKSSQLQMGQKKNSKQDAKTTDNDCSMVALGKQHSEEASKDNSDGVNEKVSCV

For the compound `CCC(Oc1cc(Cl)ccc1Cl)c1nc(Nc2ccccc2)nc(N2CCN(C)CC2)n1` (stereo not drawn), the Ki came out at 5400 nM in [1], 338 nM in series [2], 2590 nM in [3] and 421 nM on D(2) dopamine receptor. In series [4], the solubility at 5 min was 15 µg/mL and 32 µM. Further, the Retention_time in series [5] is given as 3.43 min; in series [6], 5.67 min.

Take `CCC(Oc1cc(F)ccc1F)c1nc(N)nc(N2CCN(C)CC2)n1` (stereo not drawn): the Ki turned out to be 3040 nM in [1], 573 nM in series [2], 11500 nM in series [3] and 1630 nM at D(2) dopamine receptor. For the same compound, in series [4], the solubility at 5 min is 79 µg/mL and 217 µM. Moreover, in [7], the Papp at 5 h, 200 µM was 20.6 ×10⁻⁶ cm/s. In addition, in the series with HepG2, the Activity entry is reported as “Non-Toxic”. Further, the Time in [8] amounted to 38.29 s; in series [9], 34.63 s; in [10], 39.38 s; in series [11] it was 31.63 s; in the series on Rattus norvegicus [12] it was 33.25 s; with Rattus norvegicus [13] it was 31 s. Moreover, the Time was determined as 32.57 s with Rattus norvegicus [14] and 27.75 s with Rattus norvegicus [15]. The remaining at 1 h, 50 µM in [16] worked out at 82.6%.
